Results reported in ChEMBL document CHEMBL4145447, “4-arylamidobenzyl substituted 5-bromomethylene-2(5H)-furanones for chronic bacterial infection” (Eur J Med Chem, 2018).
Calls of active or inactive are those of the source. No cut-off for these calls is given here.

Assays:
[1] = test system: RAW264.7; assay: Anti-inflammatory activity in mouse RAW264.7 cells assessed as inhibition of LPS-induced IL-6 production by measuring IL-6 level at 10 uM preincubated for 2 hrs followed by LPS stimulation and measured after 24 hrs by ELISA (reference value: 407.6 +/- 16.7 pg/ml)
[2] = molecular target: T1, Peroxisome proliferator-activated receptor gamma (Mus musculus) (UniProt P37238); assay: Agonist activity at PPARgamma in mouse RAW264.7 cells assessed as inhibition of LPS-induced MAPK p38 phosphorylation at Thr180/Tyr182 residues at 10 uM preincubated for 1 hr followed by LPS stimulation and measured after 4 hrs by Western blot analysis; type: cell-based
T1 sequence (whole entry): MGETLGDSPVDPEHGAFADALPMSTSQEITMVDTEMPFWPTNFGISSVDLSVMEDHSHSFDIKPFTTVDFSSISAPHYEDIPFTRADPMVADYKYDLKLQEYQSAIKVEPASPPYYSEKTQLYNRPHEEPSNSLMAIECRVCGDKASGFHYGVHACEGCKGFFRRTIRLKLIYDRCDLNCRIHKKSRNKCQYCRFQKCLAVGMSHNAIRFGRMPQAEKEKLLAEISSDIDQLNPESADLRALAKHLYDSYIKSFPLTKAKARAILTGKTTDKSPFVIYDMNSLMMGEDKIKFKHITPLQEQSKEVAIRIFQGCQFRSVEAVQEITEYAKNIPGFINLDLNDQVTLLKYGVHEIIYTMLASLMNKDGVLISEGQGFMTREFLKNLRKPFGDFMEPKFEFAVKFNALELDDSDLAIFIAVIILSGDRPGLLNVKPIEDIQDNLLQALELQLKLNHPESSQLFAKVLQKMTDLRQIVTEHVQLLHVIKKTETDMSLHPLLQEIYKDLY
Method in brief: (§1)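 Western blot: RAW264.7 cells (2 × 10^6/well) pretreated 1 h with compound (10 µM), antagonist GW9662 (5 µM) where stated, then LPS 500 ng/mL for 4 h. Lysis on ice with PMSF, BCA-normalised protein on SDS gels, PVDF transfer, milk block, phospho- and total-protein primary antibodies, HRP secondary, ECL detection. Densitometry normalised to internal control; n = 3.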

[3] = test system: RAW264.7; assay: Anti-inflammatory activity in mouse RAW264.7 cells assessed as inhibition of LPS-induced IL-6 production by measuring […] level at 10 uM preincubated for 2 hrs followed by LPS stimulation and measured after 12 hrs by ELISA (reference value: 175.2 +/- 10.2 pg/ml); type: functional
[4] = test system: RAW264.7; assay: Anti-inflammatory activity in mouse RAW264.7 cells assessed as inhibition of LPS-induced IL-6 production by measuring […] level at 10 uM preincubated for 2 hrs followed by LPS stimulation and measured after 6 hrs by ELISA (reference value: 94.6 +/- 5.9 pg/ml); type: functional
[5] = molecular target: T1, Peroxisome proliferator-activated receptor gamma (Mus musculus); assay: Agonist activity at PPARgamma in mouse RAW264.7 cells assessed as inhibition of LPS-induced NF-kB p65 phosphorylation at 10 uM preincubated for 1 hr followed by LPS stimulation and measured after 4 hrs by Western blot analysis; type: cell-based
Method in brief: as §1

[6] = test system: RAW264.7; assay: Anti-inflammatory activity in mouse RAW264.7 cells assessed as inhibition of LPS-induced TNF-alpha production by measuring TNF-alpha level at 10 uM preincubated for 2 hrs followed by LPS stimulation and measured after 6 hrs by ELISA (reference value: 11922 +/- 628.4 pg/ml); type: functional
[7] = molecular target: T1, Peroxisome proliferator-activated receptor gamma (Mus musculus); assay: Agonist activity at PPARgamma in mouse RAW264.7 cells assessed as inhibition of LPS-induced NF-kB p65 phosphorylation at 10 uM preincubated for 1 hr followed by LPS stimulation and measured after 4 hrs in presence of PPARgamma antagonist GW9662 by Western blot analysis; type: cell-based
Method in brief: as §1

[8] = molecular target: T1, Peroxisome proliferator-activated receptor gamma (Mus musculus); assay: Agonist activity at PPARgamma in mouse RAW264.7 cells assessed as inhibition of LPS-induced MAPK p38 phosphorylation at Thr180/Tyr182 residues at 10 uM preincubated for 1 hr followed by LPS stimulation and measured after 4 hrs in presence of PPARgamma antagonist GW9662 by Western blot analysis; type: cell-based
Method in brief: as §1

[9] = molecular target: T1, Peroxisome proliferator-activated receptor gamma (Mus musculus); assay: Agonist activity at PPARgamma in mouse RAW264.7 cells assessed as inhibition of LPS-induced ERk1/2 phosphorylation at Thr202/Tyr204 residues at 10 uM preincubated for 1 hr followed by LPS stimulation and measured after 4 hrs by Western blot analysis; type: cell-based
Method in brief: as §1

[10] = molecular target: T2, Anthranilate--CoA ligase (Pseudomonas aeruginosa (strain ATCC 15692 / DSM 22644 / CIP 104116 /JCM 14847 / LMG 12228 / 1C / PRS 101 / PAO1)) (UniProt Q9I4X3); assay: Inhibition of Pseudomonas aeruginosa PAO1 GFP-fused quorum sensing pqsA at 10 uM measured every 15 mins up to 12 hrs by GFP reporter gene assay relative to control
T2 sequence (whole entry): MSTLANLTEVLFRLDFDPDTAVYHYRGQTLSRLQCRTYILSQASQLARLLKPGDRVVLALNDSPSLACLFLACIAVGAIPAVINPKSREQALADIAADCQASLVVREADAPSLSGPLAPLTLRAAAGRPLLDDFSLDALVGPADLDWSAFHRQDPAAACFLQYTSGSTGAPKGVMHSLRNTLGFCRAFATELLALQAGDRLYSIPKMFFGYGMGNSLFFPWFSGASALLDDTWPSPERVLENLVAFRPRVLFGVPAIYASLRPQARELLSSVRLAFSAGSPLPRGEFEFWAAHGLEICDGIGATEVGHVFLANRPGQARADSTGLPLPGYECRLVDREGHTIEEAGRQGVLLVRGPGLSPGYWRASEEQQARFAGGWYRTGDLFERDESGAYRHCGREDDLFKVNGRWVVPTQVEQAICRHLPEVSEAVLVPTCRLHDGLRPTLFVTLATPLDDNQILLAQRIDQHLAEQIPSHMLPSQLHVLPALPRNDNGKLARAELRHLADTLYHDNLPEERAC
Method in brief: (§2)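 GFP reporter strains of P. aeruginosa PAO1 (lasB-, rhlA- or pqsA-promoter fused to unstable gfp(ASV)) grown overnight in LB at 37 °C, 200 rpm, 18 h, then diluted 1:100. Culture mixed 1:1 with compound diluted in LB from 10 mM DMSO stock (0.1% DMSO final). Fluorescence (ex 485/em 528 nm) read every 15 min at 37 °C for ≥12 h.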

[11] = test system: Pseudomonas aeruginosa PAO1; assay: Inhibition of Pseudomonas aeruginosa PAO1 GFP-fused quorum sensing rhlA at 10 uM measured every 15 mins up to 12 hrs by GFP reporter gene assay relative to control
Method in brief: as §2

[12] = test system: RAW264.7; assay: Anti-inflammatory activity in mouse RAW264.7 cells assessed as inhibition of LPS-induced TNF-alpha production by measuring TNF-alpha level at 10 uM preincubated for 2 hrs followed by LPS stimulation and measured after 24 hrs by ELISA (reference value: 24216 +/- 498.7 pg/ml); type: functional

Row | SMILES | Activity [1] [pg/mL] | inhibition [2] | Activity [3] [pg/mL] | Activity [4] [pg/mL] | inhibition [5] | Activity [6] [pg/mL] | inhibition [7] | inhibition [8] | inhibition [9] | inhibition [10] [%] | inhibition [11] [%] | Activity [12] [pg/mL]
1 | O=C(C=Cc1ccccc1)Nc1ccc(CC2=CC(=O)O/C2=C/Br)cc1 | 158.2 | Active | 75.3 | 19.6 | Active | 7750 | inactive | inactive | Active | 23.1 | 12 | 19550
2 | O=C(Cc1ccc(F)cc1)Nc1ccc(CC2=CC(=O)OC2=CBr)cc1 | 145.2 | Active | 66.3 | 17 | Active | 7524.7 | inactive | inactive | Active | 50.3 | 14.7 | 18322
